Screening data: PubChem BioAssay, several laboratories
In the library only some 2% were active in any assay of this set; here they are far more common.
PvdQ inh = P. aeruginosa PvdQ acylase inhibitors, primary screen, biochemical, fluorescence, plate reader and imaging, single point; AID 488965, 2010; purified PvdQ acylase; 340,000 tested, 0.063% active; inhibition, % at 10 µM; in the data active = inhibition above about 30%, passing the limit was not always enough;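 note: 0% = vehicle neutral wells and 100% = reference inhibitor wells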
ATG4B inh = ATG4B protease inhibitors, primary screen, biochemical, fluorescence, uHTS; ATG4B cleavage of LC3-PLA2, NBD-HPC fluorescence, 1 h; inhibition, % at 8.33 µM; 340,000 tested, 0.51% active; AID 504462, 2011; in the data active = inhibition above about 40%
Target sequence (Q9Y4P1 whole entry, looked up): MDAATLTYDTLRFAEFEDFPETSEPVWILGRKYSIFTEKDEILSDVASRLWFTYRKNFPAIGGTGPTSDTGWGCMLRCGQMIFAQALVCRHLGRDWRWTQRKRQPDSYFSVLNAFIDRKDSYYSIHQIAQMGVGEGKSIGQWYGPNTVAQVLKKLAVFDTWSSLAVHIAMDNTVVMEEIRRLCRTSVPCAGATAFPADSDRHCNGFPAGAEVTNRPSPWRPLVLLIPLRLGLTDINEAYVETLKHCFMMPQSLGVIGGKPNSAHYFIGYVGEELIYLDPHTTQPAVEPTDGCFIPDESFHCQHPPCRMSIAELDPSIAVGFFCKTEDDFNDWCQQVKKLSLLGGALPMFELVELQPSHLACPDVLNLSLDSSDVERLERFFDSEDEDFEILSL
VIM-2 inhibitor = VIM-2 metallo-beta-lactamase inhibitors, primary screen, biochemical, epi-absorbance readout, Pseudomonas aeruginosa enzyme; purified VIM-2, nitrocefin hydrolysis, epi-absorbance fluorescence; inhibition, % at 5.6 µM; 290,000 tested, 0.89% active; AID 1527, 2009;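 active = inhibition above the mean of all tested compounds plus 3 SD, cutoff set per screening run, cut at about 7.5% in these data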;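 note: red hydrolysis product quenches plate fluorescence so inhibitors raise well fluorescence; 0% = enzyme with DMSO and 100% = DMSO without enzyme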
MIN6 prolif-1 = inducers of MIN6 beta-cell proliferation, primary screen, ATP luminescence, uHTS; AID 2380, 2010; proliferation, % at 10 µM; 330,000 tested, 0.29% active; MIN6 cells proliferation, ATPlite luminescence, 48 h; cells starved in 0.2% serum; 100% = growth in 10% serum;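 active = compounds whose signal lies at least 3.5 SD above the mean of all wells on their plate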;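 note: 0% = DMSO-treated cells in low-serum medium and 100% = 10% serum control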
IMP-1 inh = IMP-1 metallo-beta-lactamase inhibitors, primary screen, biochemical, epi-absorbance readout, Pseudomonas aeruginosa enzyme. purified IMP-1, nitrocefin hydrolysis, epi-absorbance fluorescence. inhibition, % at 5.6 µM. 290,000 tested, 0.45% active. AID 1556, 2009;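 active = inhibition above the mean plus 3 SD of all compounds in the same screening run, cut at about 4.5% in these data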;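 note: 0% = IMP-1 with DMSO and 100% = DMSO wells lacking enzyme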
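System: Purified recombinant IMP-1 metallo-beta-lactamase enzyme | Measured by: Fluorescence quenching readout, ex 480/em 530 nm | Replication: Singlicate | Incubation: 15 min preincubation plus 25 min reaction at 25 °C | Evaluation: Percent inhibition from optical density relative to buffer-blank wells | Benchmarks: DMSO with and without IMP-1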
HKDC1 inhibitor = HKDC1 hexokinase inhibitors, primary screen, biochemical, fluorescence, uHTS; recombinant HKDC1, G6PDH/diaphorase resazurin coupled fluorescence; inhibition, % at 20 µM; AID 493160, 2011; 340,000 tested, 0.16% active; Q2TB90;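 active = inhibition above about 35% when tested at 20 µM, limit read from the data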;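 note: plate controls were DMSO wells with enzyme for no effect and DMSO wells lacking enzyme for full effect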
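Incubation: 90 min at room temperature in dark / Material: recombinant HKDC1 (HK5) hexokinase enzyme, produced in-house / Quantity: enzyme 5 µg/mL final / Compound: one dose of 20 µM, 1% DMSO / Reagent: glucose and ATP substrates / Buffer or medium: Tris pH 8.0 buffer with MgCl2, Tween-20, BSA, BME / Technique: resorufin fluorescence at 613 nm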
MIN6 prolif-2 = inducers of beta-cell proliferation in MIN6, confirmation, MIN6 cells, mouse; ATPlite luminescence, 48 h; cells kept in 0.2% serum; scaled between 0.2% and 10% serum; proliferation increase, % at 50 µM; shares compounds with MIN6 prolif-1; 920 tested, under 10 active;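 active = proliferation increase above 40% at any of the four tested concentrations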
* marks the source's active call; other numbers are inactive results.

`COc1ccc(COC(=O)C2=C(C)NC(=O)NC2c2ccc(O)c(OC)c2)cc1` (stereo not drawn) gave PvdQ inh -7, ATG4B inh -10, VIM-2 inhibitor -3, MIN6 prolif-1 -2, IMP-1 inh -4 and HKDC1 inhibitor -8.
`COCC(=O)N1CCC(Oc2ccc(C(=O)N3CCCCCC3)cc2)CC1` gave PvdQ inh -16, ATG4B inh -2, VIM-2 inhibitor -1, MIN6 prolif-1 2, IMP-1 inh -1 and HKDC1 inhibitor -4.
`CCCCN1C2=C(C(=O)CC(C)(C)C2)C(c2ccccc2)C2=C1c1ccccc1C2=O` (stereo not drawn) gave PvdQ inh -12, ATG4B inh 1, VIM-2 inhibitor -1, MIN6 prolif-1 8.2*, IMP-1 inh -2, HKDC1 inhibitor -7 and MIN6 prolif-2 -1.
Cc1cc2nc(-c3ccncc3)cc(C(F)(F)F)n2n1 was read as PvdQ inh 4, ATG4B inh -6, VIM-2 inhibitor -2, MIN6 prolif-1 9.3*, IMP-1 inh -4, HKDC1 inhibitor 4 and MIN6 prolif-2 4.
`CCOC(=O)C1CCN(C(=O)c2cc3c(=O)n4ccccc4nc3s2)CC1` gave PvdQ inh -8, ATG4B inh -4, VIM-2 inhibitor 1, MIN6 prolif-1 6, IMP-1 inh -3 and HKDC1 inhibitor 1.
Screening O=C(c1cc2c(=O)n3ccccc3nc2s1)N1CCN(Cc2ccc3c(c2)OCO3)CC1 returned PvdQ inh -18, ATG4B inh -12, VIM-2 inhibitor 1, MIN6 prolif-1 4, IMP-1 inh -4 and HKDC1 inhibitor 1.
Cc1cccc(N2CCN(C(=S)NC3CCCCC3)CC2)c1C was read as PvdQ inh 11, ATG4B inh -3, VIM-2 inhibitor -1, MIN6 prolif-1 7.9*, IMP-1 inh -1, HKDC1 inhibitor -7 and MIN6 prolif-2 0.
For Cc1nc2ccccc2c2oc(C(=O)N3CCc4ccccc4C3)cc12 the results were PvdQ inh 17, ATG4B inh 8, VIM-2 inhibitor 4, MIN6 prolif-1 -3, IMP-1 inh -4 and HKDC1 inhibitor 3.
Screening CC(C)Cc1cc(CN2CCC(CO)(Cc3ccccc3)CC2)[nH]n1 returned PvdQ inh -5, ATG4B inh 19, VIM-2 inhibitor -2, MIN6 prolif-1 -2, IMP-1 inh -3 and HKDC1 inhibitor -2.
For Fc1ccc(-c2cc(C(F)(F)F)nc(-n3cccn3)n2)cc1 the results were PvdQ inh -12, ATG4B inh -14, VIM-2 inhibitor 6, MIN6 prolif-1 -3, IMP-1 inh -4 and HKDC1 inhibitor -5.
Screening CCc1noc(C)c1C(=O)N1CCN(S(=O)(=O)c2c(C)c(C)cc(C)c2C)CC1 returned PvdQ inh -9, ATG4B inh -5, MIN6 prolif-1 14*, HKDC1 inhibitor -3 and MIN6 prolif-2 -2.
For COc1cccc(N2CCN(C(=O)c3cc4c(s3)CCCCC4)CC2)c1 the results were PvdQ inh -14, ATG4B inh -1, MIN6 prolif-1 -3 and HKDC1 inhibitor 3.
For O=C(NN1C(=O)C2C3c4ccccc4C(c4ccccc43)[C@@H]2C1=O)c1ccccc1 (stereo partly drawn) the results were PvdQ inh -17, ATG4B inh -1, VIM-2 inhibitor 0, MIN6 prolif-1 -1, IMP-1 inh -1 and HKDC1 inhibitor -8.
Screening COCCCNC(=O)CSc1nc2ccccc2c(=O)n1CCc1ccc(S(N)(=O)=O)cc1 returned PvdQ inh 3, ATG4B inh 2, VIM-2 inhibitor -2, MIN6 prolif-1 -2, IMP-1 inh -1 and HKDC1 inhibitor -5.
Screening COC(=O)[C@H](CCSC)NC(=O)NCc1ccc(S(N)(=O)=O)cc1 returned PvdQ inh -8, ATG4B inh 3, VIM-2 inhibitor -3, MIN6 prolif-1 8.2*, IMP-1 inh -2, HKDC1 inhibitor -7 and MIN6 prolif-2 -3.
Screening COc1ccc(-c2nc3c(c(SCC(=O)N4CCCC4)n2)COC(C)(C)C3)cc1 returned PvdQ inh -4, ATG4B inh -4, VIM-2 inhibitor -2, MIN6 prolif-1 11*, IMP-1 inh -1, HKDC1 inhibitor 0 and MIN6 prolif-2 -5.
Screening CCN1CCN(C(=O)Cn2ncc3ccsc3c2=O)CC1 returned PvdQ inh -9, ATG4B inh 3, VIM-2 inhibitor -2, MIN6 prolif-1 9.8*, IMP-1 inh -1, HKDC1 inhibitor -1 and MIN6 prolif-2 2.
For CS(=O)(=O)N1CCC(C(=O)NCc2ccco2)CC1 the results were PvdQ inh -6, ATG4B inh 0, VIM-2 inhibitor -4, MIN6 prolif-1 7.7*, IMP-1 inh -3, HKDC1 inhibitor 13 and MIN6 prolif-2 -3.
Screening Cc1cc(C)n2nc(C(=O)OCC(=O)NCc3ccc(F)cc3)nc2n1 returned PvdQ inh -5, ATG4B inh -4, MIN6 prolif-1 0 and HKDC1 inhibitor -2.
For O=C(CN1CCCCCC1)Nc1cc(C(F)(F)F)ccc1Cl the results were PvdQ inh -5, ATG4B inh 0, VIM-2 inhibitor 0, MIN6 prolif-1 2, IMP-1 inh -2 and HKDC1 inhibitor 4.
CCOC(=O)c1cnc2c(C)c(Cl)ccc2c1N1CCOCC1 was read as PvdQ inh -7, ATG4B inh 11, VIM-2 inhibitor -3, MIN6 prolif-1 -2, IMP-1 inh -3 and HKDC1 inhibitor 7.
O=C(O)c1cccc(-n2nc(-c3ccc(Cl)c([N+](=O)[O-])c3)c3ccccc3c2=O)c1 was read as PvdQ inh -2, ATG4B inh -1, VIM-2 inhibitor -2, MIN6 prolif-1 -3, IMP-1 inh -3 and HKDC1 inhibitor -2.
COc1cccc(CN(CC2CCCO2)S(=O)(=O)c2ccc(-n3cnnn3)c(OC)c2)c1 (stereo not drawn) was read as PvdQ inh -9, ATG4B inh -5, VIM-2 inhibitor -4, MIN6 prolif-1 9.3*, IMP-1 inh -2, HKDC1 inhibitor -6 and MIN6 prolif-2 0.
`Cc1cccc(NC(=O)COC(=O)CNC(=O)C2CCCCC2)c1` gave PvdQ inh 8, ATG4B inh -9, VIM-2 inhibitor 0, MIN6 prolif-1 2, IMP-1 inh -4 and HKDC1 inhibitor -1.
`c1ccc2c(N3CCCC3)nc(-c3ccncc3)nc2c1` gave PvdQ inh -10, ATG4B inh -5, VIM-2 inhibitor 6, MIN6 prolif-1 14*, IMP-1 inh -4, HKDC1 inhibitor -19 and MIN6 prolif-2 -6.
